The values that follow come from ChEMBL document CHEMBL4715860 (J Med Chem, 2020).

The nature of data set [1]: Inhibition of mTOR2 in human A2058 cells assessed as reduction in PKB/Akt phosphorylation at Ser473 incubated for 1 hr by Western blot analysis. It is filed as cell-based. The note with it: A2058, 1 h. In a few lines:
(§1)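 A2058 cells grown 24 h at 37 °C, then exposed to inhibitor or DMSO for 1 h. Cells were PFA-fixed and stained for pPKB Ser473 or pS6 Ser235/236 by in-cell western with IR-dye secondary antibodies. Signal normalized to tubulin and to DMSO. IC50 from a 7-point (triplicate) or 11-point (duplicate) 1:2 series.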
In general terms: Immunoblotting shows a protein as a band on a membrane.

Data set [2] can be described thus: Inhibition of mTORC1 in human A2058 cells assessed as reduction in RPS6 phosphorylation at S235/236 residue incubated for 1 hrs by Western blot analysis. The note with it: A2058, 1 h. It is filed as cell-based. The method in brief:
as §1

In data set [3] the target is PI3-kinase p110-alpha/p85-alpha (Homo sapiens, UniProt P42336). The data set can be described thus: Inhibition of alexa fluor 647-labeled kinase tracer 314 binding to recombinant human N-terminal His-tagged p110alpha/p85alpha expressed in baculovirus expression system measured after 60 mins by LanthaScreen TR-FRET assay relative to control.
Data set [4] addresses Serine/threonine-protein kinase mTOR (Homo sapiens, UniProt P42345). The data set can be described thus: Inhibition of alexa fluor 647-labeled kinase tracer 314 binding to recombinant human N-terminal GST-tagged mTOR (1360 to 2549 residues) expressed in baculovirus expression system measured after 60 mins by TR-FRET based LanthaScreen Eu kinase binding assay.
Data set [5] in a line: Substrate activity at human P-glycoprotein stably expressed in MDCK cells at 1 uM measured after 5 to 20 mins by UPLC-MS/MS analysis. It is filed as ADME, cell-based. Conditions: time 5-20 min. The method in brief: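 CRISPR canine-MDR1-knockout MDCKII cells stably expressing human MDR1, with the knockout parent line as control. Cells grown 5 days on TransWell filters and preincubated in HBSS 30 min at 37 °C. Compound at 1 μM added apical or basolateral. Receiver sampled at 5, 10 and 20 min; UPLC-MS/MS.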

Data set [6] can be described thus: Metabolic stability in CD1 mouse hepatocytes assessed as half-life at 5 uM incubated for 3 hrs by LC-MS analysis. It is filed as ADME, cell-based, Hepatocyte. The method in brief:
(§2)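 Cryopreserved primary hepatocytes in suspension from CD-1 mouse, Sprague-Dawley rat, Beagle dog and human. Compound at 5 μM final (from 10 mM DMSO stock). Samples taken at 0, 15, 60, 90 and 180 min and quenched with ACN plus internal standard. Parent quantified by LC-MS. Hepatocyte-free medium incubations served as negative control; 7-ethoxycoumarin as positive control. Duplicate; CLint per 10^6 cells and t1/2.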

The nature of data set [7]: Metabolic stability in Sprague-Dawley rat hepatocytes assessed as half-life at 5 uM incubated for 3 hrs by LC-MS analysis. It is filed as ADME, cell-based, Hepatocyte. The method in brief: as §2
Data set [8] in a line: Metabolic stability in Beagle dog hepatocytes assessed as half-life at 5 uM incubated for 3 hrs by LC-MS analysis. It is filed as ADME, cell-based, Canis lupus familiaris, Hepatocyte. In a few lines:
as §2

The nature of data set [9]: Metabolic stability in human hepatocytes assessed as half-life at 5 uM incubated for 3 hrs by LC-MS analysis. It is filed as ADME, cell-based, Hepatocyte. The method in brief: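 Cryopreserved primary hepatocytes in suspension from CD-1 mouse, Sprague-Dawley rat, Beagle dog and human. Compound at 5 μM final (from 10 mM DMSO stock). Parent quantified by LC-MS. Hepatocyte-free medium incubations served as negative control; 7-ethoxycoumarin as positive control. Duplicate; CLint per 10^6 cells and t1/2.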

Data set [10] can be described thus: Cmax in C57BL/6J mouse plasma at 25 mg/kg, po administered as single dose by mass spectrometry based UHPLC analysis. It is filed as ADME, organism-based. Also noted: route oral, dose 25 mg/kg. The method in brief: (§3)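 One oral dose of 25 mg/kg to female C57BL/6J mice. Plasma and brain concentrations followed over time, n = 3 per time point (mean).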
A short description of data set [11]: Tmax in C57BL/6J mouse plasma at 25 mg/kg, po administered as single dose by mass spectrometry based UHPLC analysis. It is filed as ADME, organism-based. The method in brief: (§4)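 Female C57BL/6J mice given a single oral dose of 25 mg/kg. Plasma and brain levels followed over time (n = 3 per time point, mean). Tmax is the time of maximal concentration.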
Data set [12] can be described thus: Elimination half life in C57BL/6J mouse plasma at 25 mg/kg, po administered as single dose by mass spectrometry based UHPLC analysis. It is filed as ADME, organism-based. Conditions: read-out: beta t1/2 (converted). The method in brief:
as §3

Data set [13] is described as follows: AUC (0 to 8 hrs) in C57BL/6J mouse plasma at 25 mg/kg, po administered as single dose by mass spectrometry based UHPLC analysis. It is filed as ADME, organism-based. Further details: time < 8 hr, route oral, dose 25 mg/kg. In a few lines: as §3
Data set [14] is described as follows: Clearance in C57BL/6J mouse plasma at 25 mg/kg, po administered as single dose by mass spectrometry based UHPLC analysis. It is filed as ADME, organism-based. In a few lines:
as §3

Data set [15] can be described thus: Cmax in C57BL/6J mouse brain at 25 mg/kg, po administered as single dose by mass spectrometry based UHPLC analysis. Also noted: route oral, dose 25 mg/kg. It is filed as ADME, organism-based. The method in brief: as §3
Data set [16] in a line: Tmax in C57BL/6J mouse brain at 25 mg/kg, po administered as single dose by mass spectrometry based UHPLC analysis. It is filed as ADME, organism-based. The method in brief:
as §4

Data set [17] can be described thus: Elimination half life in C57BL/6J mouse brain at 25 mg/kg, po administered as single dose by mass spectrometry based UHPLC analysis. The note with it: read-out: beta t1/2 (converted). It is filed as ADME, organism-based. The method in brief:
as §3

Data set [18] is described as follows: AUC (0 to 8 hrs) in C57BL/6J mouse brain at 25 mg/kg, po administered as single dose by mass spectrometry based UHPLC analysis. It is filed as ADME, organism-based. Further details: time < 8 hr, route oral, dose 25 mg/kg. The method in brief: as §3
Data set [19] concerns Mus musculus. In words: In vivo inhibition of PI3Kalpha in C57BL/6J mouse assessed as increase in plasma glucose concentration at 25 mg/kg, po measured after 8 hrs by glucoseoxidase-peroxide coupled colorimetric assay. It is filed as functional, organism-based. The method in brief: (§5)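 Female C57BL/6J mice given one oral dose (25 mg/kg); plasma insulin and glucose monitored over time, mean ± SEM.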

In data set [20] the test system is Mus musculus. In words: In vivo inhibition of PI3Kalpha C57BL/6J mouse assessed as increase in plasma insulin concentration at 25 mg/kg, po measured after 8 hrs by ELISA. It is filed as functional, organism-based. In a few lines:
as §5
A general note: ELISA stands for enzyme-linked immunosorbent assay.

Data set [21] can be described thus: AUC (0 to 8 hrs) in male Sprague-Dawley rat plasma at 5 mg/kg, po. It is filed as ADME, organism-based. Further details: time < 8 hr, route oral, dose 5 mg/kg. In a few lines:
(§6)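 Male Sprague Dawley rats, single oral dose of 5 mg/kg. Plasma and brain concentrations measured over 8 h, n = 3, mean ± SEM; AUC0−8 computed from the time course.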

A short description of data set [22]: AUC (0 to 8 hrs) in male Sprague-Dawley rat brain at 5 mg/kg, po. It is filed as ADME, organism-based. Further details: time < 8 hr, route oral, dose 5 mg/kg. The note with it: in vivo. The method in brief:
as §6

Activity calls are given as the source filed them. The calls are words filed in the database; no cut-off is given here.

Chain of PI3-kinase p110-alpha/p85-alpha (P27986 whole entry, the tested form may be a part): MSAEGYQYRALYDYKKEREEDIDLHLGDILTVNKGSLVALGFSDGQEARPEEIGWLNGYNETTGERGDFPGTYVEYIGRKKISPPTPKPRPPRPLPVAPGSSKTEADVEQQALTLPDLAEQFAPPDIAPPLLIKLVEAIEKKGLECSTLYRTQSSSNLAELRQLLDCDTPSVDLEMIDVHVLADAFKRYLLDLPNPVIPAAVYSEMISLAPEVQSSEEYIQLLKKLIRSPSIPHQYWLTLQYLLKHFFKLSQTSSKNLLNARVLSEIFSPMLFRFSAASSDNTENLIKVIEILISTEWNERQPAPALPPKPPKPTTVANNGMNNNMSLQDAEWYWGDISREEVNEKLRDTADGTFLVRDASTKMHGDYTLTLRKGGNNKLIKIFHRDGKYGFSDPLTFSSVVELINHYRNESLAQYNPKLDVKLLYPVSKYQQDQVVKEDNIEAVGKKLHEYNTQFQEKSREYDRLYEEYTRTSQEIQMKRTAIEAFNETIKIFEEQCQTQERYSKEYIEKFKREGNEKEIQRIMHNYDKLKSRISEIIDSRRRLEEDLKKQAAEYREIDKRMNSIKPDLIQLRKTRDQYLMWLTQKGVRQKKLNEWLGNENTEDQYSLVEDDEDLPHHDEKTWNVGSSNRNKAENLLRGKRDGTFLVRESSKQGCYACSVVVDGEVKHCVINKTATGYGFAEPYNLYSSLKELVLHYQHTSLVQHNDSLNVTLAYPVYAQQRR
Chain of PI3-kinase p110-alpha/p85-alpha (P42336 whole entry, the tested form may be a part): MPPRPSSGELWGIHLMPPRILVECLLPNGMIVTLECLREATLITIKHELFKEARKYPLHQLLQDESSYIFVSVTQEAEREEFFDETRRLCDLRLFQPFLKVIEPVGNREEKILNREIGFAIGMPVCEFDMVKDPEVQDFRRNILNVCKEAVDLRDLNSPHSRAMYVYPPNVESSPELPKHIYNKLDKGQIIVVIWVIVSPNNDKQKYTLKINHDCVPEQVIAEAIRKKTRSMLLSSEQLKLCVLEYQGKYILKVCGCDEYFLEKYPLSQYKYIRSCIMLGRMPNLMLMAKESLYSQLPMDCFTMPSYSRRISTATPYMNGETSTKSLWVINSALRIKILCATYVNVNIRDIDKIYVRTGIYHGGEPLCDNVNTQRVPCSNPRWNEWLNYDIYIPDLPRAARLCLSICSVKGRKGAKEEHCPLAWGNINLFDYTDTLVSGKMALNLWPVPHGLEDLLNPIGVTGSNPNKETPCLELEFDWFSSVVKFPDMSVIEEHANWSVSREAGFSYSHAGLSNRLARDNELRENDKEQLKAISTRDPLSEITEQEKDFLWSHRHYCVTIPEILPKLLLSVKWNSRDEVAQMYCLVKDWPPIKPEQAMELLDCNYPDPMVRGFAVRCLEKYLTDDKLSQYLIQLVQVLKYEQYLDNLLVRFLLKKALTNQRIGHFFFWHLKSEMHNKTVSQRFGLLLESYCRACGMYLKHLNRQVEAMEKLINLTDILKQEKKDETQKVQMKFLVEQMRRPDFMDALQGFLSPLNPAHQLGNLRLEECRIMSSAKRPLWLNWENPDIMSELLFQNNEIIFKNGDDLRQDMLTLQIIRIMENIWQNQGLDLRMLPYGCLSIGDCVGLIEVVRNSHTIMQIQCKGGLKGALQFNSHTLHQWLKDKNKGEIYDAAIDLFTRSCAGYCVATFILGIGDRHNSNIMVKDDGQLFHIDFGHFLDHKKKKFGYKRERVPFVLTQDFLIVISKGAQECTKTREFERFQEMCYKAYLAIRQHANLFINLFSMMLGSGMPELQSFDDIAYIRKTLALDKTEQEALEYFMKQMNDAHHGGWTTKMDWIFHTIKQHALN

For `C[C@@H]1COCCN1c1nc(-c2cnc(N)cc2C(F)F)nc(N2CCOC[C@H]2CO)n1`, the half-maximal inhibitory concentration (IC50) (as a rule, the concentration at which inhibition is half-maximal) in [1] was 1.48 µM; in data set [2], above 1 µM. In addition, the Ki (usually a measure of affinity in units of concentration, obtained from inhibition or displacement) in [3] was above 1 µM; in data set [4], 0.05 µM.

Turning to `COC[C@@H]1COCCN1c1nc(-c2cnc(N)cc2C(F)F)nc(N2CCOC[C@H]2C)n1`, the IC50 is 0.956 µM in data set [1] and 0.426 µM in data set [2]. Also, the Ki is above 1 µM in [3] and 0.023 µM in data set [4].

`C[C@@H]1COCCN1c1nc(-c2cnc(N)cc2C(F)F)nc(N2CCOC[C@@H]2C)n1`: the IC50 in [1] turned out to be 0.173 µM; in data set [2] it was 0.137 µM. In addition, the values for the Ki in data set [3] and in data set [4] were 0.033 µM and 0.011 µM, respectively. For the same molecule, the Activity result in data set [5] is “Not Active”.

With `C[C@@H]1COCCN1c1nc(-c2cnc(N)cc2C(F)F)nc(N2CCOC[C@H]2C)n1`, the figures for the IC50 in data set [1] and in data set [2] were 0.436 µM and 0.261 µM, respectively. Moreover, the Ki in data set [3] worked out at 0.469 µM; in data set [4] it was 0.014 µM.

As to `CC[C@@H]1COCCN1c1nc(-c2cnc(N)cc2C(F)F)nc(N2CCOC[C@H]2C)n1`, the values for the half-maximal inhibitory concentration (IC50) in data set [1] and in data set [2] were 0.231 µM and 0.238 µM, respectively. For the same molecule, the results for the Ki in [3] and in data set [4] were 0.065 µM and 0.018 µM, respectively.

Regarding `C[C@@H]1COCCN1c1nc(-c2cnc(N)cc2C(F)F)nc(N2[C@@H](C)COC[C@@H]2C)n1`, the figures for the IC50 in [1] and in [2] were 0.2 µM and 0.136 µM, respectively. Besides, the Ki in data set [3] was determined as 0.233 µM; in [4], 0.0064 µM.

In the case of `C[C@@H]1COCCN1c1nc(-c2cnc(N)cc2C(F)F)nc(N2CCOCC2)n1`, the Ki in [3] amounted to 0.019 µM; in data set [4], 0.008 µM. The Activity result in data set [5] is recorded as “Not Active”.

As to `C[C@@H]1COCCN1c1nc(-c2cnc(N)cc2C(F)F)nc(N2CCOC[C@@H]2CO)n1`, the IC50 in [1] is 0.524 µM; in data set [2], 0.471 µM. The Ki in data set [3] is above 1 µM; in [4], 0.028 µM.

In the case of `C[C@@H]1COCCN1c1nc(-c2cnc(N)cc2C(F)F)nc(N2C3COCC2C3)n1`, the IC50 turned out to be 1.56 µM in [1] and 0.407 µM in [2]. In addition, the values for the Ki in [3] and in data set [4] were above 1 µM and 0.073 µM, respectively.

`CC[C@H]1COCCN1c1nc(-c2cnc(N)cc2C(F)F)nc(N2CCOC[C@H]2C)n1`: the IC50 was determined as 0.248 µM in [1] and 0.241 µM in data set [2]. The results for the Ki in data set [3] and in data set [4] were 0.063 µM and 0.067 µM, respectively.

As for `C[C@@H]1CN(c2nc(-c3cnc(N)cc3C(F)F)nc(N3CCOC[C@H]3C)n2)C[C@H](C)O1`, the IC50 in [1] amounted to 1.34 µM; in data set [2] it was 0.561 µM. Also, the Ki in data set [3] is above 1 µM; in [4] it was 0.042 µM.

Take `CCOc1ccc2ccc(=O)oc2c1`: the half-life at 5 µM in [6] stood at 21 min; in data set [7] it was 55 min; in data set [8], 14 min; in [9] it was 31 min.

On to `C[C@@H]1COCCN1c1nc(-c2cnc(N)cc2C(F)F)nc(N2[C@H](C)COC[C@H]2C)n1`, for which the figures for the concentration for half-maximal inhibition (IC50) in [1] and in data set [2] were 0.506 µM and 0.392 µM, respectively. Further, the Ki in data set [3] was above 1 µM; in [4], 0.025 µM.

For `CNC(=O)c1cccc(-c2ccc3c(N4CCOC[C@@H]4C)nc(N4CCOC[C@@H]4C)nc3n2)c1` [VISTUSERTIB], the highest concentration (Cmax) (commonly the peak of the concentration-time curve) in data set [10] worked out at 7.19 µg/mL; in data set [15], 0.286 µg/mL. Besides, the Tmax in data set [11] and in [16] was 30 min each time. Moreover, the half-life in data set [12] is 450 min; in data set [17], 516 min. Also, the AUC(0-t) – broadly, the area under the concentration-time curve up to a stated or last time point – at 8 h in [13] came out at 33.7 µg·h/mL; in data set [18], 1.34 µg·h/mL. Also, the apparent clearance CL/F (as a rule, clearance divided by bioavailability, as obtained after extravascular dosing) in [14] is 0.66 L/h/kg. Moreover, the inhibition result in [19] and in data set [20] was “inactive” throughout.

`C[C@@H]1COCCN1c1nc(-c2cnc(N)cn2)nc2c1C[C@@H]1COCCN21` came in with an AUC(0-t) at 8 h in data set [21] above 5.5 µg·h/mL. Besides, the AUC in data set [22] is below 110 ng·h/g.

In the case of `C[C@@H]1COCCN1c1nc(-c2cnc(N)cc2C(F)F)nc(N2CCOCC23CCC3)n1`, the figures for the 50% inhibitory concentration (IC50) in data set [1] and in [2] were 0.271 µM and 0.192 µM, respectively. The Ki in data set [3] turned out to be 0.404 µM; in [4] it was 0.011 µM.
